Experimental data pooled from the literature.
Cell line: HL-60
Effect on: cell growth or viability

| SMILES | technique | time | notes | IC50 [nM] |
| --- | --- | --- | --- | --- |
| CC(C)C[C@H](NC(=O)[C@H](Cc1ccccc1)NC(=O)c1cnccn1)B(O)O | ATP luminescence |  |  | 4.1 |
| N[C@@H](CC(=O)N1CCN(C(c2ccc(F)cc2)c2ccc(F)cc2)CC1)C(=O)N1Cc2ccccc2C1 | ATP luminescence | 48 h |  | 2710 |
| CCCON(Cc1ccc(C(=O)NO)cc1)C(=O)Nc1ccccc1 | ATP luminescence | 72 h |  | 1690 |
| CCn1c(-c2nnc(NC(=O)c3cc4c([nH]c5ccccc54)c(-c4ccc(OC)cc4)n3)s2)cc2ccccc21 | MTT | 72 h |  | 46200 |
| CN1c2ccccc2C(=O)N2[C@H](C(=O)Nc3ccc(C(=O)Nc4ccccc4N)cc3)Cc3c([nH]c4ccccc34)[C@@H]12 |  |  |  | 560 |
| COc1ccc(C(=O)CC(=O)c2ccc(C(C)(C)C)cc2)cc1 |  |  | dark | ~30000 |
| O=C(Nc1nnc(-c2cc3ccccc3[nH]2)s1)c1cc2c([nH]c3ccccc32)c(-c2ccc(F)cc2)n1 | MTT | 72 h |  | 9850 |
| O=c1[nH]c(=S)n(Cc2ccc(Cl)cc2CNCC(F)(F)F)c2cc[nH]c12 |  |  |  | 1300 |
| COc1cc(O)c(C(=O)c2ccccc2)cc1S(=O)(=O)O | resazurin | 72 h | dark | > 100000 |
| Nc1ncc(-c2cnn(C3CCNCC3)c2)cc1-c1nnc(CC2CC2)o1 | trypan blue | 72 h |  | 678 |
| COc1ccc(-c2nc(C(=O)Nc3nnc(-c4cc5ccccc5[nH]4)s3)cc3c2[nH]c2ccccc23)cc1 | MTT | 72 h |  | 3830 |
| COc1cc(/C=C/C(=O)CC(=O)/C=C/c2ccc(O)c(OC)c2)ccc1O | resazurin | 72 h | dark | 4100 |
